Test results: ChEMBL document CHEMBL4422684, “Identification of novel lysine demethylase 5-selective inhibitors by inhibitor-based fragment merging strategy” (Bioorg Med Chem, 2019)

Tests used:
[1] = target: T1, Lysine-specific demethylase 2A (Homo sapiens, UniProt Q9Y2K7); experiment: Inhibition of human N-terminal FLAG/Avi-tagged KDM2A (2 to 700 residues) expressed in baculovirus infected Sf9 insect cells using H3(21-44)-K36(Me2)-GK(Biotin)/2-OG as substrate measured after 1 hr by Alphalisa assay
T1 sequence (Q9Y2K7 whole entry): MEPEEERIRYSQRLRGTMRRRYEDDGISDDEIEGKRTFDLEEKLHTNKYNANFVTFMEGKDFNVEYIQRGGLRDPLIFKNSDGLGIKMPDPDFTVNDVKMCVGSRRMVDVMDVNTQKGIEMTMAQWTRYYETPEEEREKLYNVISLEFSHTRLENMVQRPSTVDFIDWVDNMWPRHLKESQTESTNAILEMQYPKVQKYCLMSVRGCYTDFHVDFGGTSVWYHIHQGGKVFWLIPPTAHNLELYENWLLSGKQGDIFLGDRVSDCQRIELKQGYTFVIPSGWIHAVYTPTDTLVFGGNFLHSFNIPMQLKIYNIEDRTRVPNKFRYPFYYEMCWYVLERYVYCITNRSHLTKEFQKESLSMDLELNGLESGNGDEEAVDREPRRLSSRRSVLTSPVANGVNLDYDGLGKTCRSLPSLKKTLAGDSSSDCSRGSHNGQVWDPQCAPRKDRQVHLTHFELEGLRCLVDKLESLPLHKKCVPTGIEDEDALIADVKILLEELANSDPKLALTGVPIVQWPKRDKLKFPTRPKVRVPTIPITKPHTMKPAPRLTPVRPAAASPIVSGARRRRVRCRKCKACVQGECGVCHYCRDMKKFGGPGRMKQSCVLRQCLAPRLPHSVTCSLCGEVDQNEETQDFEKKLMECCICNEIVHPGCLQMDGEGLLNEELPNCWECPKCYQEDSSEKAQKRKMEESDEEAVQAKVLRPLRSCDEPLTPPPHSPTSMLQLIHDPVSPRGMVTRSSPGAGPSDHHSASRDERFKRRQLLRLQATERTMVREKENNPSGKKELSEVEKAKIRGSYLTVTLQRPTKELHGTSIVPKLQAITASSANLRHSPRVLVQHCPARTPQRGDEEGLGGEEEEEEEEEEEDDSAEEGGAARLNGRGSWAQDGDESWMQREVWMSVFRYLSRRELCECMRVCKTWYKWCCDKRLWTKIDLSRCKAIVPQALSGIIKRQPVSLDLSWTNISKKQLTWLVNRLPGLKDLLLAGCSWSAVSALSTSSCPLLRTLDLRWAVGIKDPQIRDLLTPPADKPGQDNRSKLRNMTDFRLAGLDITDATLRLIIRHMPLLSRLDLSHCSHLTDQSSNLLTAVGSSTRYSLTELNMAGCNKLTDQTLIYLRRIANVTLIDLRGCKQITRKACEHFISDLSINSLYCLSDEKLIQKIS
Outline: (§1)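 AlphaLISA demethylase assay in 50 mM HEPES pH 7.5, 0.1% BSA, 0.01% Tween 20 with DMSO. Enzyme and inhibitor combined, then peptide plus 2-OG (50 µM), Fe(II) (5 µM) and ascorbate (100 µM) in the added mix; 1 h at room temperature with shaking.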

[2] = target: Histone lysine demethylase PHF8 (Homo sapiens, UniProt Q9UPP1); experiment: Inhibition of human N-terminal FLAG-tagged KDM7B (2 to 525 residues) expressed in baculovirus infected Sf9 insect cells using H3(1-21)K9(Me2)-GGK(Biotin)/2-OG as substrate measured after 1 hr by Alphalisa assay; outline: as §1
[3] = target: T2, Lysine-specific demethylase 3A (Homo sapiens) (UniProt Q9Y4C1); experiment: Inhibition of human N-terminal FLAG-tagged KDM3A (2 to 1321 residues) expressed in baculovirus infected Sf9 insect cells at 25 uM using H3(1-21)K9(Me1)-GGK(Biotin)/2-OG as substrate measured after 1 hr by Alphalisa assay relative to control; outline: as §1
T2 sequence (whole entry): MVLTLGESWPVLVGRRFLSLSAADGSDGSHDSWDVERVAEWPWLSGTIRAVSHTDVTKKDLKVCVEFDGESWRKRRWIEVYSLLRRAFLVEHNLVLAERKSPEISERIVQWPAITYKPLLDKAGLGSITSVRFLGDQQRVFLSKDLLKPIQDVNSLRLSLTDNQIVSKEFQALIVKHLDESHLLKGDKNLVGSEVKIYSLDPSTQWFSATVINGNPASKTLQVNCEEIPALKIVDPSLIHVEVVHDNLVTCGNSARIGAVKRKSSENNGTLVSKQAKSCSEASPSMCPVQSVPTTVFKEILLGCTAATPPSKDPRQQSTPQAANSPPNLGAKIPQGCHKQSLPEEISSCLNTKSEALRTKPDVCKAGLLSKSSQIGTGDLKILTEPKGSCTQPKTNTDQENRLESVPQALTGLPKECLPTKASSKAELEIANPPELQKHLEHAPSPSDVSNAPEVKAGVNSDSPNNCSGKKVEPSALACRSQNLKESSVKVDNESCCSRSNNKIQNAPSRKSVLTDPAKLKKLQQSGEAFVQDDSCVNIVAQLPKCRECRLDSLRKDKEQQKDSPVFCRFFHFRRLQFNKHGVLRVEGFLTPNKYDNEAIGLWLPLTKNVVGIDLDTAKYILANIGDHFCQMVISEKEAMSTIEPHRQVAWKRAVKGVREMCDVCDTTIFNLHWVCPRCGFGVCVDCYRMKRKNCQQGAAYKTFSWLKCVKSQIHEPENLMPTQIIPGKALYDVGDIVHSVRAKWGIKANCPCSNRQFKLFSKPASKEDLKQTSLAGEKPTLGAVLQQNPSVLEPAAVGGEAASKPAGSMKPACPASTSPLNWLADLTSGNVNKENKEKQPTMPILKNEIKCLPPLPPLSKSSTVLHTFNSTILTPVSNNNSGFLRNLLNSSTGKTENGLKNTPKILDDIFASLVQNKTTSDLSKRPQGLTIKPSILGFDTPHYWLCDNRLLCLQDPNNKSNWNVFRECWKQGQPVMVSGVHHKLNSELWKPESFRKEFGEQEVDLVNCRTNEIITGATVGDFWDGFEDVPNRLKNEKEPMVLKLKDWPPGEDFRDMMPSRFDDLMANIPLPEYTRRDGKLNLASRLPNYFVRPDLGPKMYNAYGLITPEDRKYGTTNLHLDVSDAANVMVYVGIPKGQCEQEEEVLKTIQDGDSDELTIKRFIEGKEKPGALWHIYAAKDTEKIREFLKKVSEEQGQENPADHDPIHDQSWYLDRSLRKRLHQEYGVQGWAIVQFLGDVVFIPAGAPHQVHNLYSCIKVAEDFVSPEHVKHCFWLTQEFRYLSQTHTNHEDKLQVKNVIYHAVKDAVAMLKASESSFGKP

Chain of Histone lysine demethylase PHF8 (Q9UPP1 whole entry, the tested form may be a part): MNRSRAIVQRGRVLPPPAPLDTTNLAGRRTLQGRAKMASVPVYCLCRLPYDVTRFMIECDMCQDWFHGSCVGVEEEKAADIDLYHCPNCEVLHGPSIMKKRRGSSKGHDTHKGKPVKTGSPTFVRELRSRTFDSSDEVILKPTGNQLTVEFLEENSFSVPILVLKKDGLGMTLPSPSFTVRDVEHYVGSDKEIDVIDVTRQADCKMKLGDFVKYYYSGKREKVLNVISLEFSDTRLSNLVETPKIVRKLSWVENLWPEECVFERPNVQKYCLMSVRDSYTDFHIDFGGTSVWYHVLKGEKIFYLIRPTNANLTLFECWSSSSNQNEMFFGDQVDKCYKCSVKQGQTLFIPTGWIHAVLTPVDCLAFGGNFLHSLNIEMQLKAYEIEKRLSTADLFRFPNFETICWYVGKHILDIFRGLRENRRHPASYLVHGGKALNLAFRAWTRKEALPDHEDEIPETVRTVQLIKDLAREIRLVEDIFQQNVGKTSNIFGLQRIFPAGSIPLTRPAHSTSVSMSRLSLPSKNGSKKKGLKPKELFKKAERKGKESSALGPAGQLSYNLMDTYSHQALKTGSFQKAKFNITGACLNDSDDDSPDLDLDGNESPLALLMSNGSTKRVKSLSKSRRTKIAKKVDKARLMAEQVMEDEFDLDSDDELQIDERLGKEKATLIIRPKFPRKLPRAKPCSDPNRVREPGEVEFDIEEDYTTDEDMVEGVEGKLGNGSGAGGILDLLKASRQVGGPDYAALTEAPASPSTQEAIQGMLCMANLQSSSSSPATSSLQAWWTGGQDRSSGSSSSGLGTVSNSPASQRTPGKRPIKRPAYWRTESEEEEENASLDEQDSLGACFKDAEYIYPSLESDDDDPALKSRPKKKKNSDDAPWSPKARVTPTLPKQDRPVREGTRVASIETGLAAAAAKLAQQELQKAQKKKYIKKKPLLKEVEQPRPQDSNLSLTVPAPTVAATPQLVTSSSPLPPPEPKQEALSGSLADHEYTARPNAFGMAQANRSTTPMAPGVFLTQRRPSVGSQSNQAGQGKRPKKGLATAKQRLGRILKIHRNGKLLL

- IC50 [1]: > 50 µM
- IC50 [2]: > 50 µM
- inhibition [3]: 13%
Compound: CCCCCCN(C)Cc1ccc(-c2[nH]c3c(C#N)cnn3c(=O)c2C(C)C)cc1
